Experimental data as given in ChEMBL document CHEMBL1141651, “Discovery of a potent, selective, and orally active proteasome inhibitor for the treatment of cancer” (J Med Chem, 2008).
Activity calls are given as the source filed them. No cut-off for these calls is given here.

Tests used:
[1] = test system: A2780; assay: Cytotoxicity against human A2780 cells; assay type: functional, cell-based
Procedure, shortened: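 Antiproliferative activity was measured in A2780 ovarian carcinoma cells with a standard colorimetric assay of cell proliferation and viability. Results are expressed as IC50.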

[2] = Inhibition of chymotrypsin-like activity of human erythrocyte 20S proteasome
Procedure, shortened: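 Isolated 20S proteasome purified from human erythrocytes was tested in a fluorimetric kinetic assay of chymotrypsin-like activity. Potency is reported as IC50.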

[3] = Inhibition of chymotrypsin-like activity of human 20S proteasome in Molt4 cells; assay type: cell-based; details: molt-4
Procedure, shortened: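 Intact human leukemia Molt-4 cells were given the cell-permeable fluorogenic chymotrypsin-like substrate MeOSuc-FLF-AFC, so the read-out also reflects inhibitor cell permeability. Potency is reported as EC50.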

[4] = Inhibition of bovine alpha chymotrypsin; design: species or system Bos taurus
[5] = target: Plasminogen (Homo sapiens) (UniProt P00747); assay: Inhibition of human plasmin at 10 uM
[6] = organism: Homo sapiens; assay: Inhibition of human tryptase at 10 uM
[7] = target: Stromelysin-1 (Homo sapiens) (UniProt P08254); assay: Inhibition of human MMP3 at 10 uM
[8] = Protein binding in mouse plasma; assay type: ADME, cell-free; details: read-out: PPB (converted)
[9] = target: Cathepsin Z (Homo sapiens) (UniProt Q9UBR2); assay: Inhibition of human cathepsin Z at 10 uM
[10] = Half life in CD1 mouse at 4 mg/kg, po; assay type: ADME, organism-based; design: dose 4 mg/kg, route oral; details: in vivo
Procedure, shortened: (§1)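 Female Sprague–Dawley rats and CD-1 mice each received a single iv or oral (po) dose. Terminal half-life and systemic clearance were estimated from plasma exposure over time, alongside AUC0→∞, Vss and absolute oral bioavailability.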

[11] = organism: Sus scrofa; assay: Inhibition of pig pancreatic elastase 1 at 10 uM
[12] = organism: Homo sapiens; assay: Inhibition of human chymotrypsin at 10 uM
[13] = target: Caspase-3 (Homo sapiens) (UniProt P42574); assay: Inhibition of human caspase 3 at 10 uM
[14] = target: Chymase (Homo sapiens, UniProt P23946); assay: Inhibition of human chymase
[15] = target: Interstitial collagenase (Homo sapiens) (UniProt P03956); assay: Inhibition of human MMP1 at 10 uM
Chain of Interstitial collagenase (Homo sapiens) (P03956 whole entry): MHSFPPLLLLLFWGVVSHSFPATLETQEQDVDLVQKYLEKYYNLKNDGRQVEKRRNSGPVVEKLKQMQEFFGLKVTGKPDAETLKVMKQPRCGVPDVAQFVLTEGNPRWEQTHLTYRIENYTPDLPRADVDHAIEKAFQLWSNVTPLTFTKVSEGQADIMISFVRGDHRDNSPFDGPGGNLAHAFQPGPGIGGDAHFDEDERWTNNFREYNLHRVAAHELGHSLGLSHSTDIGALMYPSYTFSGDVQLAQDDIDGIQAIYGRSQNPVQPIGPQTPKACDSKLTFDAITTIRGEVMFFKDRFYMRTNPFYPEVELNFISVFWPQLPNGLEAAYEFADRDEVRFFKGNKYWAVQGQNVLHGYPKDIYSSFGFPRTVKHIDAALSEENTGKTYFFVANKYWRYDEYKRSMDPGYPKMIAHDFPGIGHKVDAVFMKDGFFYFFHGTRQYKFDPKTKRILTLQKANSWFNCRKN

[16] = target: Dipeptidyl peptidase 4 (Homo sapiens) (UniProt P27487); assay: Inhibition of human DPP4 at 10 uM
Chain of Dipeptidyl peptidase 4 (Homo sapiens) (P27487 whole entry, looked up): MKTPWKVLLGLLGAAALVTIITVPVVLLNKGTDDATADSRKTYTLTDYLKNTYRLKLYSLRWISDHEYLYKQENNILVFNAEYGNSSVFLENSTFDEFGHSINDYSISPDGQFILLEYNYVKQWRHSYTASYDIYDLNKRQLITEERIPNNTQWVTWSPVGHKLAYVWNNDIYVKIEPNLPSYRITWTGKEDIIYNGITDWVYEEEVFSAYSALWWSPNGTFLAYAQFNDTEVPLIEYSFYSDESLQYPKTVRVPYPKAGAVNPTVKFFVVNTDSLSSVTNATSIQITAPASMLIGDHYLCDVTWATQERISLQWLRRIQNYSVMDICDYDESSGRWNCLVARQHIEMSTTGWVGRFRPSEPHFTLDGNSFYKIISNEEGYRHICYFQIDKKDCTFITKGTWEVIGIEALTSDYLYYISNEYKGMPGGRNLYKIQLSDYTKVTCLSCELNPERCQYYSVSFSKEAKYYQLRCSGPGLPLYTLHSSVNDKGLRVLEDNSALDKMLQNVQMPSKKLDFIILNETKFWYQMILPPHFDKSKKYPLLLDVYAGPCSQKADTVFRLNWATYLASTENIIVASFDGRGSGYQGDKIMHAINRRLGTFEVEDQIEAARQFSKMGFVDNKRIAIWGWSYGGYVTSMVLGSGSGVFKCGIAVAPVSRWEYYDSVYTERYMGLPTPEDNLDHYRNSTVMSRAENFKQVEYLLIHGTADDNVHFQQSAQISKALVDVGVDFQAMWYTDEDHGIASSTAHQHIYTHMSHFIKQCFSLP

[17] = Metabolic stability in rat liver microsomes; assay type: ADME, Microsome
[18] = Inhibition of human chymotrypsin
Procedure, shortened: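 Cross-reactivity was tested against human pancreas α-chymotrypsin using a fluorogenic specific substrate. Results are expressed as IC50.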

[19] = target: Pro-cathepsin H (Homo sapiens) (UniProt P09668); assay: Inhibition of human cathepsin H at 10 uM
[20] = target: Matrilysin (Homo sapiens) (UniProt P09237); assay: Inhibition of human MMP7 at 10 uM
[21] = target: Cathepsin G (Homo sapiens, UniProt P08311); assay: Inhibition of human cathepsin G
[22] = Volume of distribution at steady state in CD1 mouse at 0.8 mg/kg, iv; assay type: ADME, organism-based; design: dose 0.8 mg/kg, route intravenous; details: in vivo, read-out: Vdss
Procedure, shortened: (§2)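 Single-dose pharmacokinetics after iv or oral administration in female Sprague–Dawley rats and in CD-1 mice; plasma exposure (AUC0–∞) used to derive steady-state volume of distribution, clearance, terminal half-life and absolute oral bioavailability.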

[23] = Metabolic stability in dog liver microsomes; assay type: ADME, Canis lupus familiaris, Microsome
[24] = target: Caspase-7 (Homo sapiens) (UniProt P55210); assay: Inhibition of human caspase 7 at 10 uM
[25] = Protein binding in rat plasma; assay type: ADME, cell-free; details: read-out: PPB (converted)
[26] = target: 72 kDa type IV collagenase (Homo sapiens) (UniProt P08253); assay: Inhibition of human MMP2 at 10 uM
[27] = Clearance in CD1 mouse at 0.8 mg/kg, iv; assay type: ADME, organism-based; design: dose 0.8 mg/kg, route intravenous; details: in vivo; procedure, shortened: as §1
[28] = test system: Mus musculus; assay: Inhibition of 20S proteasome beta5beta1 subunit binding in human RPMI 8226 cells xenografted mouse; assay type: functional, organism-based
[29] = target: Calpain-1 catalytic subunit (Homo sapiens) (UniProt P07384); assay: Inhibition of human calpain 1 at 10 uM
[30] = target: Neprilysin (Homo sapiens) (UniProt P08473); assay: Inhibition of human NEP at 10 uM
Chain of Neprilysin (Homo sapiens) (P08473 whole entry): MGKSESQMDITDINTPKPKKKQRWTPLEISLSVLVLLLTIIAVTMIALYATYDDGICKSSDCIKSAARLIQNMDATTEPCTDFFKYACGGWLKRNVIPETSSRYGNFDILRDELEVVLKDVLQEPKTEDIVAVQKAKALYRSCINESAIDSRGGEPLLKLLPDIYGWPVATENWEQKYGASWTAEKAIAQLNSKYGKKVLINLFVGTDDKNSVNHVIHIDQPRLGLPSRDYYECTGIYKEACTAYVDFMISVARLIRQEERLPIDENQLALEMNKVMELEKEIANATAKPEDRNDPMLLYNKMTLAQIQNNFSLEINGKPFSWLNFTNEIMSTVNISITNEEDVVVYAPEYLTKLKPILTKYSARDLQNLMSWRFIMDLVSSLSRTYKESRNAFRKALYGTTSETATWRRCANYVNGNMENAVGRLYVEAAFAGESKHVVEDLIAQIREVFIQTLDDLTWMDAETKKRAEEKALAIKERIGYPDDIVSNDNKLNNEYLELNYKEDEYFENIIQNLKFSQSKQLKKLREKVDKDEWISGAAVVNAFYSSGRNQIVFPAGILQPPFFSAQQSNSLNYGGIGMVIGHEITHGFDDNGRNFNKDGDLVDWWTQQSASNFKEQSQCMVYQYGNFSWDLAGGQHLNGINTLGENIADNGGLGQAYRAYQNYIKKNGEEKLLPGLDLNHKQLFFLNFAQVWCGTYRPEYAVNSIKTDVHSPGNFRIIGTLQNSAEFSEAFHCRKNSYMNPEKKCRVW

[31] = target: Macrophage metalloelastase (Homo sapiens) (UniProt P39900); assay: Inhibition of human MMP12 at 10 uM
[32] = target: Cathepsin S (Homo sapiens) (UniProt P25774); assay: Inhibition of human cathepsin S at 10 uM
Chain of Cathepsin S (Homo sapiens) (P25774 115-331 limits assumed): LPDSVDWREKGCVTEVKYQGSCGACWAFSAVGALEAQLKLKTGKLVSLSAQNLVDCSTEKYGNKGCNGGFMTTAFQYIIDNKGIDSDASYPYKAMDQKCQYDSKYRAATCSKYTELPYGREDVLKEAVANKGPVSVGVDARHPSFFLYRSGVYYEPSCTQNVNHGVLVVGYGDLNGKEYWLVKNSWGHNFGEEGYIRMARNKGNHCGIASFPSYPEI

[33] = Oral bioavailability in CD1 mouse at 4 mg/kg; assay type: ADME, organism-based; details: in vivo; procedure, shortened: as §2
[34] = target: Tissue-type plasminogen activator (Homo sapiens) (UniProt P00750); assay: Inhibition of human TPA at 10 uM
[35] = target: Protease (Human immunodeficiency virus 1) (UniProt Q9YQ12); assay: Inhibition of HIV1 protease at 10 uM
Chain of Protease (Human immunodeficiency virus 1) (Q9YQ12 as listed by the source): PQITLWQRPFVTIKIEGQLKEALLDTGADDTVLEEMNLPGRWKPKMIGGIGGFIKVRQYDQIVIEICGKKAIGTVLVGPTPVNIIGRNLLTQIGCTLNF

[36] = Half life in CD1 mouse at 0.8 mg/kg, iv; assay type: ADME, organism-based; design: dose 0.8 mg/kg, route intravenous; details: in vivo; procedure, shortened: as §1
[37] = AUC (0 to infinity) in CD1 mouse at 4 mg/kg, po; assay type: ADME, organism-based; design: time infinity, dose 4 mg/kg, route oral; details: plasma
[38] = target: Coagulation factor X (Homo sapiens) (UniProt P00742); assay: Inhibition of human factor 10a at 10 uM
[39] = target: Neutrophil collagenase (Homo sapiens) (UniProt P22894); assay: Inhibition of human MMP8 at 10 uM
[40] = Metabolic stability in mouse liver microsomes; assay type: ADME, Microsome
[41] = organism: Sus scrofa; assay: Inhibition of pig pepsin at 10 uM
[42] = Metabolic stability in human liver microsomes; assay type: ADME, Microsome
[43] = target: Caspase-8 (Homo sapiens) (UniProt Q14790); assay: Inhibition of human caspase 8 at 10 uM
[44] = target: Caspase-1 (Homo sapiens) (UniProt P29466); assay: Inhibition of human caspase 1 at 10 uM
[45] = target: Disintegrin and metalloproteinase domain-containing protein 17 (Homo sapiens) (UniProt P78536); assay: Inhibition of human TACE at 10 uM
Chain of Disintegrin and metalloproteinase domain-containing protein 17 (Homo sapiens) (P78536 whole entry, the tested form may be a part): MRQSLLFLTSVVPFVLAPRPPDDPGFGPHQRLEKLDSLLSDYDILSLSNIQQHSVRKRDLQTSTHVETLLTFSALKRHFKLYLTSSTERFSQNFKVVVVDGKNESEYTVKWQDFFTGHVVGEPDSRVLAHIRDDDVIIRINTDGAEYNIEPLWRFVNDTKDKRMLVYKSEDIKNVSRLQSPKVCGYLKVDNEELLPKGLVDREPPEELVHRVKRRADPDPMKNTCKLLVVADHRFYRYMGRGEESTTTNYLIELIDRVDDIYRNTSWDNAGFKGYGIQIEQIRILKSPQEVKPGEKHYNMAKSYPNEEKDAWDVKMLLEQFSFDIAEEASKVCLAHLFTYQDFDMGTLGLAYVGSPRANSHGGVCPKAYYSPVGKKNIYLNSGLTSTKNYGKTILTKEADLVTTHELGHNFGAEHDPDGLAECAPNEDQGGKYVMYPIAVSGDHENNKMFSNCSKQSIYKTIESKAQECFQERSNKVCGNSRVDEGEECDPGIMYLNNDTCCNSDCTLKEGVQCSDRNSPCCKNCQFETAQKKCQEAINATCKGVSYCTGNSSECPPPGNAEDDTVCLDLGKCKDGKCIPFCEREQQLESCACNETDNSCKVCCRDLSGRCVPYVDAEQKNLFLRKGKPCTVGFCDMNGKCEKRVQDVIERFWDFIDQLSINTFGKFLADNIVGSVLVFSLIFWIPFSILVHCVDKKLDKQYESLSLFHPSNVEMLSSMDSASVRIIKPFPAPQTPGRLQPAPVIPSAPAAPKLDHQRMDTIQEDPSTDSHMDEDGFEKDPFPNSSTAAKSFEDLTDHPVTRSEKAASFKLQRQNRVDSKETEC

[46] = target: Cathepsin D (Homo sapiens) (UniProt P07339); assay: Inhibition of human cathepsin D at 10 uM
Chain of Cathepsin D (Homo sapiens) (P07339 65-162 limits assumed): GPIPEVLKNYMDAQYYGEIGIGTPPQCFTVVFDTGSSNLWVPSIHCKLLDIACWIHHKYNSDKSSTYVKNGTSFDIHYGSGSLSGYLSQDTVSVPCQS
Chain of Cathepsin D (Homo sapiens) (P07339 169-412 limits assumed): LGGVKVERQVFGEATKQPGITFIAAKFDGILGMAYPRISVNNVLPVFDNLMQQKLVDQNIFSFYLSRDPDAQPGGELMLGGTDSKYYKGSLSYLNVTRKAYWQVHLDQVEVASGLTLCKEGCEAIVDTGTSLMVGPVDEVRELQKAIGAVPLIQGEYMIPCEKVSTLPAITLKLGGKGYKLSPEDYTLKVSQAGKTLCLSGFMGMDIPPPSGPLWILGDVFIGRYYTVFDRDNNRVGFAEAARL

[47] = target: Endothelin-converting enzyme 1 (Homo sapiens) (UniProt P42892); assay: Inhibition of human ECE1 at 10 uM
[48] = target: Procathepsin L (Homo sapiens) (UniProt P07711); assay: Inhibition of human cathepsin L at 10 uM
[49] = target: Renin (Homo sapiens) (UniProt P00797); assay: Inhibition of human renin at 10 uM
[50] = target: Neutrophil elastase (Homo sapiens) (UniProt P08246); assay: Inhibition of human neutrophil elastase 2 at 10 uM
[51] = target: Chymase (Homo sapiens) (UniProt P23946); assay: Inhibition of human chymase at 10 uM
[52] = target: Coagulation factor VII (Homo sapiens) (UniProt P08709); assay: Inhibition of human factor 7a at 10 uM
[53] = target: Cathepsin E (Homo sapiens) (UniProt P14091); assay: Inhibition of human cathepsin E at 10 uM
Chain of Cathepsin E (Homo sapiens) (P14091 whole entry): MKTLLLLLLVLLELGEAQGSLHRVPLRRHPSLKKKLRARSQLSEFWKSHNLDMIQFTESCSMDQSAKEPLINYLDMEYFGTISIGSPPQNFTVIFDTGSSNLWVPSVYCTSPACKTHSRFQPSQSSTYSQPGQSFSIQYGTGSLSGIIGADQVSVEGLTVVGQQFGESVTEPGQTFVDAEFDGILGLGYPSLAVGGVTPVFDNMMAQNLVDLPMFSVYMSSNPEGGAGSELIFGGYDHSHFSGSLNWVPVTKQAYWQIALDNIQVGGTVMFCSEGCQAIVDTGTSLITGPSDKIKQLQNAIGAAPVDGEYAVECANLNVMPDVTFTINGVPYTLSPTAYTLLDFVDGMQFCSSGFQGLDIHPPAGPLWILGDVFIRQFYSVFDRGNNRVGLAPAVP

[54] = AUC (0 to infinity) in CD1 mouse at 0.8 mg/kg, iv; assay type: ADME, organism-based; design: time infinity, dose 0.8 mg/kg, route intravenous; details: plasma
Procedure, shortened: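 CD-1 mice received a single dose by the iv or oral route. AUC from 0 to infinity was reported with terminal half-life, Vss, clearance and absolute oral bioavailability.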

[55] = Inhibition of bacterial prolyl oligopeptidase at 10 uM
[56] = target: Plasma kallikrein (Homo sapiens) (UniProt P03952); assay: Inhibition of human plasma kallikrein at 10 uM
Chain of Plasma kallikrein (Homo sapiens) (P03952 20-390 limits assumed): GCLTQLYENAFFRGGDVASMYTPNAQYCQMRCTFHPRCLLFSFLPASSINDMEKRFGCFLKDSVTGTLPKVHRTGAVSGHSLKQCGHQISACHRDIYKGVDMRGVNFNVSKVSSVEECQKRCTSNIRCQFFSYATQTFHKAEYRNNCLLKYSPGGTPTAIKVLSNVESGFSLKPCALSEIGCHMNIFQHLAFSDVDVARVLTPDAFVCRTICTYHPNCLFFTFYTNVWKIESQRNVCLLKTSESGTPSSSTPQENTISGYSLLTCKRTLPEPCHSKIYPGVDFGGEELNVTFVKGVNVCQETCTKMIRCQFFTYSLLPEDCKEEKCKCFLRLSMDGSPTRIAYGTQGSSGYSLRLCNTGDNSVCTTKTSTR
Chain of Plasma kallikrein (Homo sapiens) (P03952 391-638 limits assumed): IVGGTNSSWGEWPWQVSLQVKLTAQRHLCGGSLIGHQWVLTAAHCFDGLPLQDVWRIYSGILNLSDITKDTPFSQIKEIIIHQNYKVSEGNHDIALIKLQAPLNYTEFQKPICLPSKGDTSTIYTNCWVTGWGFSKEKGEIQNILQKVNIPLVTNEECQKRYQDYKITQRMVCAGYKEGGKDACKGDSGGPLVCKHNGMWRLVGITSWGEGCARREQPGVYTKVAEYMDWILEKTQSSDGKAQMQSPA

[57] = target: Dipeptidyl peptidase 1 (Bos taurus) (UniProt Q3ZCJ8); assay: Inhibition of bovine cathepsin C at 10 uM
[58] = target: Trypsin (Homo sapiens) (UniProt P07477+P07478+P35030); assay: Inhibition of human trypsin at 10 uM; assay type: protein assay
[59] = target: Cathepsin G (Homo sapiens) (UniProt P08311); assay: Inhibition of human cathepsin G at 10 uM
[60] = target: Caspase-9 (Homo sapiens) (UniProt P55211); assay: Inhibition of human caspase 9 at 10 uM
Chain of Caspase-9 (Homo sapiens) (P55211 1-315 limits assumed): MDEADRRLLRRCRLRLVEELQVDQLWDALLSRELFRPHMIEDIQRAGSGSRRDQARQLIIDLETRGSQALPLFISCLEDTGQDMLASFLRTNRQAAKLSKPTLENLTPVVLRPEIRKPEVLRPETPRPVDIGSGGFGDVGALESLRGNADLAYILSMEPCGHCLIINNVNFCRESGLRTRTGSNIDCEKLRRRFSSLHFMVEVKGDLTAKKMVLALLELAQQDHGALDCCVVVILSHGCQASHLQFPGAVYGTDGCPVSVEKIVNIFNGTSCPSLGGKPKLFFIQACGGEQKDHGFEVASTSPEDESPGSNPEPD
Chain of Caspase-9 (Homo sapiens) (P55211 331-416 limits assumed): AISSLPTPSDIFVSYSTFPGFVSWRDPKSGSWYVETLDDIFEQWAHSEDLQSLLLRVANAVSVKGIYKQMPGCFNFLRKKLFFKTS

[61] = target: Caspase-2 (Homo sapiens) (UniProt P42575); assay: Inhibition of human caspase 2 at 10 uM
[62] = Protein binding in dog plasma; assay type: ADME, cell-free, Canis lupus familiaris; details: read-out: PPB (converted)
[63] = target: Prothrombin (Homo sapiens) (UniProt P00734); assay: Inhibition of human thrombin at 10 uM

Compound: CC(C)C[C@H](NC(=O)[C@@H](NC(=O)c1csc(-c2ccccc2)n1)[C@@H](C)O)B(O)O
- IC50 [1]: 28 nM
- IC50 [2]: 4.6 nM
- EC50 [3]: 16 nM
- IC50 [4]: 590 nM

Compound: CC(C)C[C@H](NC(=O)[C@@H](NC(=O)c1ccc(-c2ccccc2)cc1)[C@@H](C)O)B(O)O
- IC50 [1]: 4.9 nM
- IC50 [2]: 0.9 nM
- EC50 [3]: 21 nM
- IC50 [4]: 600 nM

Compound: CC(C)C[C@H](NC(=O)[C@@H](NC(=O)c1ccc2ccccc2n1)[C@@H](C)O)B(O)O
- IC50 [1]: 20.9 nM
- IC50 [2]: 6.8 nM
- EC50 [3]: 32 nM
- IC50 [4]: 1300 nM

Compound: CC(C)C[C@H](NC(=O)[C@@H](NC(=O)c1cncc(-c2ccccc2)n1)[C@@H](C)O)B(O)O
- IC50 [1]: 9.8 nM
- IC50 [2]: 2.3 nM
- EC50 [3]: 27 nM
- IC50 [4]: 280 nM

Compound: CC(C)C[C@H](NC(=O)[C@H](Cc1ccccc1)NC(=O)c1cnccn1)B(O)O [BORTEZOMIB]
- inhibition [5]: 22%
- IC50 [1]: 1.7 nM
- inhibition [6]: 0%
- inhibition [7]: -1%
- fraction unbound [8]: 0.049
- inhibition [9]: 27%
- half-life [10]: 70 h
- inhibition [11]: -1%
- inhibition [12]: 86%
- inhibition [13]: 2%
- IC50 [14]: 1190 nM
- inhibition [15]: 6%
- inhibition [16]: 1%
- half-life [17]: 16 min
- IC50 [18]: 1220 nM
- inhibition [19]: 8%
- inhibition [20]: -6%
- IC50 [21]: 520 nM
- IC50 [2]: 3.8 nM
- Vd [22]: 102 L/kg
- half-life [23]: > 40 min
- inhibition [24]: 1%
- fraction unbound [25]: 0.069
- EC50 [3]: 21 nM
- inhibition [26]: -1%
- clearance [27]: 14.3 mL/min/kg
- Activity [28]: inactive
- inhibition [29]: 0%
- inhibition [30]: 9%
- inhibition [31]: -7%
- inhibition [32]: 48%
- bioavailability [33]: 11%
- inhibition [34]: 1%
- inhibition [35]: -2%
- half-life [36]: 98 h
- AUC(0-inf) [37]: 499 ng·h/mL
- IC50 [4]: 500 nM
- inhibition [38]: 4%
- inhibition [39]: 3%
- half-life [40]: 21 min
- inhibition [41]: 8%
- half-life [42]: 37 min
- inhibition [43]: -4%
- inhibition [44]: 0%
- inhibition [45]: 2%
- inhibition [46]: -1%
- inhibition [47]: 26%
- inhibition [48]: 50%
- inhibition [49]: -1%
- inhibition [50]: 27%
- inhibition [51]: 95%
- inhibition [52]: 4%
- inhibition [53]: -3%
- AUC(0-inf) [54]: 927 ng·h/mL
- inhibition [55]: 9%
- inhibition [56]: 6%
- inhibition [57]: 5%
- inhibition [58]: -1%
- inhibition [59]: 96%
- inhibition [60]: 0%
- inhibition [61]: 1%
- fraction unbound [62]: 0.058
- inhibition [63]: 2%

Compound: CC(C)C[C@H](NC(=O)[C@@H](NC(=O)c1ncccc1-c1ccccc1)[C@@H](C)O)B(O)O
- IC50 [2]: 8.8 nM
- EC50 [3]: 13000 nM
- IC50 [4]: 460 nM

Compound: CC(C)C[C@H](NC(=O)[C@@H](NC(=O)c1ccc2ccccc2c1)[C@@H](C)O)B(O)O
- IC50 [1]: 5.3 nM
- IC50 [2]: 1.6 nM
- EC50 [3]: 27 nM
- IC50 [4]: 500 nM

Compound: CC(C)C[C@H](NC(=O)[C@@H](NC(=O)c1cc(-c2ccccc2)ccn1)[C@@H](C)O)B(O)O
- IC50 [1]: 5.1 nM
- IC50 [2]: 2 nM
- EC50 [3]: 18.6 nM
- IC50 [4]: 290 nM

Compound: CC(C)C[C@H](NC(=O)[C@@H](NC(=O)c1cccc(-c2ccccc2)c1)[C@@H](C)O)B(O)O
- IC50 [1]: 4.8 nM
- IC50 [2]: 0.8 nM
- EC50 [3]: 16.9 nM
- IC50 [4]: 900 nM

Compound: CC(C)C[C@H](NC(=O)[C@@H](NC(=O)c1cnccn1)[C@@H](C)O)B(O)O
- IC50 [2]: 42 nM
- EC50 [3]: 1350 nM

Compound: CC(C)C[C@H](NC(=O)[C@@H](NC(=O)c1cnc(-c2ccccc2)cn1)[C@@H](C)O)B(O)O
- IC50 [1]: 8.2 nM
- IC50 [2]: 1.8 nM
- EC50 [3]: 21 nM
- IC50 [4]: 270 nM
